Holding throughout (format): nucleic-acid assay
Experiment [1] deals with Nucleic Acid. Kind of experiment: Induction of Staphylococcus aureus 6538 DNA cleavage after 2 hrs by agarose gel electrophoresis. A digest of the protocol: (§1)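 Genomic DNA was isolated from cultures grown at 37 °C (E. coli and S. aureus in nutrient broth for 24 h; A. niger in potato dextrose broth for 48 h). Extraction used Tris/EDTA/SDS lysis, phenol at 55 °C, chloroform:isoamyl alcohol and ethanol precipitation. DNA was incubated 2 h at 37 °C with compound from a 1 mg/mL DMF stock, then run on agarose in TAE at 50 V for about 30 min against marker and untreated-DNA lanes.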

In experiment [2] the test system is Nucleic Acid. Kind of experiment: Induction of Escherichia coli ATCC 35218 DNA cleavage after 2 hrs by agarose gel electrophoresis. A digest of the protocol:
as §1

Experiment [3] has as its system Nucleic Acid. Briefly: Induction of Aspergillus niger DNA cleavage after 2 hrs by agarose gel electrophoresis. A digest of the protocol: as §1

The values that follow come from ChEMBL document CHEMBL1240416, “Synthesis, structure and DNA cleavage studies of coumarin analogues of tetrahydroisoquinoline and protoberberine alkaloids” (Eur J Med Chem, 2010).

The source made the active and inactive calls. No cut-off for these calls is given here.

For the compound `Cc1ccc2oc(=O)cc(CC3NCCc4ccccc43)c2c1` (stereo unspecified), the result in the experiment with Nucleic Acid [1], in the experiment on Nucleic Acid [2] and with Nucleic Acid [3] was inactive.

On to `Cc1ccc2c3c(c(=O)oc2c1)CN1CCc2ccccc2C1C3` (stereo unspecified), for which the result in the experiment on Nucleic Acid [1], in the experiment with Nucleic Acid [2] and with Nucleic Acid [3] was inactive.

Take `Cc1ccc2oc(=O)c3c(c2c1)CC1c2ccccc2CCN1C3` (stereo unspecified): the outcome with Nucleic Acid [1], in the experiment with Nucleic Acid [2] and with Nucleic Acid [3] was inactive.

For the compound `O=c1cc(CC2NCCc3ccccc32)c2ccc3ccccc3c2o1` (stereo unspecified), the outcome with Nucleic Acid [1] and with Nucleic Acid [3] was Active. Besides, the result with Nucleic Acid [2] was inactive.

Regarding `COc1cc2c(cc1OC)C(Cc1cc(=O)oc3cc(C)ccc13)NCC2` (stereo unspecified), the result in the experiment with Nucleic Acid [1], in the experiment on Nucleic Acid [2] and in the experiment on Nucleic Acid [3] was inactive.

With `COc1cc2c(cc1OC)C1Cc3c(c(=O)oc4ccc(C)cc34)CN1CC2` (stereo unspecified), the outcome in the experiment with Nucleic Acid [1], in the experiment with Nucleic Acid [2] and in the experiment on Nucleic Acid [3] was inactive.

Regarding `COc1cc2c(cc1OC)C1Cc3c(c(=O)oc4c3ccc3ccccc34)CN1CC2` (stereo unspecified), the result with Nucleic Acid [1] and with Nucleic Acid [3] was Active. The result in the experiment on Nucleic Acid [2] was inactive.

On to `COc1cc2c(cc1OC)C(Cc1cc(=O)oc3c1ccc1ccccc13)NCC2` (stereo unspecified), for which the outcome with Nucleic Acid [1] and in the experiment on Nucleic Acid [3] was Active. Further, in the experiment on Nucleic Acid [2], the outcome was inactive.

`O=c1oc2c(ccc3ccccc32)c2c1CN1CCc3ccccc3C1C2` (stereo unspecified): the result in the experiment with Nucleic Acid [1] and in the experiment with Nucleic Acid [3] was Active. Moreover, the outcome in the experiment with Nucleic Acid [2] was inactive.

On to `COc1cc2c(cc1OC)C(Cc1cc(=O)oc3ccc(C)cc13)NCC2` (stereo unspecified), for which the outcome in the experiment with Nucleic Acid [1], in the experiment with Nucleic Acid [2] and in the experiment with Nucleic Acid [3] was inactive.

Regarding `Cc1ccc2c(CC3NCCc4ccccc43)cc(=O)oc2c1` (stereo unspecified), the result with Nucleic Acid [1], with Nucleic Acid [2] and in the experiment with Nucleic Acid [3] was inactive.

Regarding `COc1cc2c(cc1OC)C1Cc3c(c(=O)oc4cc(C)ccc34)CN1CC2` (stereo unspecified), the outcome in the experiment with Nucleic Acid [1], in the experiment with Nucleic Acid [2] and in the experiment with Nucleic Acid [3] was inactive.
